Test results published in ChEMBL document CHEMBL1275447 (Antimicrob Agents Chemother, 2008).
Converted amounts (≈) assume the structure as drawn. The source made the active and inactive calls. No cut-off for these calls is given here.

Experiments:
[1] = AUC in Pseudomonas aeruginosa ATCC 27853 infected neutropenic ICR mouse at 500 mg administered as 4 hr infusion; format: ADME, organism-based; conditions: plasma, iv
Pseudomonas aeruginosa [2] = experiment: Antibacterial activity against Pseudomonas aeruginosa isolate 931 by microdilution method; format: functional
Procedure, shortened: (§1)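 CLSI broth microdilution in cation-adjusted Mueller-Hinton broth (20–25 mg/liter Ca, 10–12.5 mg/liter Mg). Standard inoculum 10⁵ CFU/ml, incubated in ambient air. Clinical hospital isolates.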

[3] = fT>MIC in human infected with Pseudomonas aeruginosa isolate 927 at 500 mg administered as 1 hr infusion; format: functional
[4] = fT>MIC in human infected with Pseudomonas aeruginosa isolate 1052 at 500 mg administered as 1 hr infusion; format: functional
[5] = fT>MIC in human infected with Pseudomonas aeruginosa isolate 1036 at 500 mg administered as 4 hr infusion; format: functional
[6] = fT>MIC in human infected with Pseudomonas aeruginosa isolate 906 at 500 mg administered as 4 hr infusion; format: functional
Pseudomonas aeruginosa [7] = experiment: Antibacterial activity against Pseudomonas aeruginosa isolate 1052 by microdilution method; format: functional; procedure, shortened: as §1
[8] = fT>MIC in neutropenic mouse infected with Pseudomonas aeruginosa isolate 1029 at 500 mg administered as 4 hr infusion; format: functional
[9] = fT>MIC in neutropenic mouse infected with Pseudomonas aeruginosa isolate 896 at 500 mg administered as 4 hr infusion; format: functional
Procedure, shortened: (§2)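 Mouse fT>MIC was modelled with first-order one-compartment serum PK and 25.2% binding. Mice were neutropenic (cyclophosphamide) with uranyl nitrate renal impairment. Subcutaneous doses were 5.5, 2.25, 4.5, 4.5, 4.5, 4.5, 0.75, 0.375 mg/kg at 0, 0.5, 1.5, 2.5, 3.5, 4.5, 6, 7.5 h per 8-h interval over 24 h.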

[10] = fT>MIC in human infected with Pseudomonas aeruginosa isolate 1005 at 500 mg administered as 1 hr infusion; format: functional
[11] = fT>MIC in human infected with Pseudomonas aeruginosa isolate 886 at 500 mg administered as 1 hr infusion; format: functional
[12] = Elimination rate constant in Pseudomonas aeruginosa ATCC 27853 infected neutropenic ICR mouse at 10 mg/kg, sc administered as single dose 2 hrs postinfection; format: ADME, organism-based; parameters: dose 10 mg/kg, route subcutaneous; conditions: in vivo
Procedure, shortened: (§3)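 Neutropenic mice (cyclophosphamide ip 150 and 100 mg/kg, 4 and 1 days before inoculation) with uranyl nitrate 5 mg/kg ip 3 days before, for renal impairment. Thigh infection with ATCC 27853 at 10⁶ CFU/ml, 0.1 ml per thigh. Single sc doses 2 h later. Intracardiac blood from 6–12 mice per time point, eight time points over 4 h. Serum assayed by HPLC (linear 0.5–40 μg/ml). One-compartment first-order fit.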

Pseudomonas aeruginosa [13] = experiment: Antibacterial activity against Pseudomonas aeruginosa isolate 935 by microdilution method; format: functional; procedure, shortened: as §1
Pseudomonas aeruginosa [14] = experiment: Antibacterial activity against Pseudomonas aeruginosa isolate 944 by fractionation study; format: functional
[15] = Clearance in Pseudomonas aeruginosa ATCC 27853 infected neutropenic ICR mouse at 150 mg/kg, sc administered as single dose 2 hrs postinfection; format: ADME, organism-based; parameters: dose 150 mg/kg, route subcutaneous; conditions: in vivo; procedure, shortened: as §3
[16] = fT>MIC in human infected with Pseudomonas aeruginosa isolate 906 at 500 mg administered as 1 hr infusion; format: functional
[17] = fT>MIC in human infected with Pseudomonas aeruginosa isolate 1052 at 500 mg administered as 4 hr infusion; format: functional
Pseudomonas aeruginosa [18] = experiment: Antibacterial activity against Pseudomonas aeruginosa isolate 1006 by microdilution method; format: functional
Pseudomonas aeruginosa [19] = experiment: Antibacterial activity against Pseudomonas aeruginosa isolate 927 by microdilution method; format: functional
Pseudomonas aeruginosa [20] = experiment: Antibacterial activity against Pseudomonas aeruginosa isolate 1058 by microdilution method; format: functional
[21] = AUC (0 to 24 hrs) in Pseudomonas aeruginosa ATCC 27853 infected neutropenic ICR mouse at 150 mg/kg, sc administered as single dose 2 hrs postinfection; format: ADME, organism-based; parameters: time < 24 hr, dose 150 mg/kg, route subcutaneous; conditions: plasma; procedure, shortened: as §3
[22] = Cmax in healthy human at 500 mg administered as as 4 hr infusion; format: ADME, organism-based; parameters: dose 500 mg; conditions: in vivo, iv
[23] = fT>MIC in human infected with Pseudomonas aeruginosa isolate 869 at 500 mg administered as 4 hr infusion; format: functional
[24] = fT>MIC in neutropenic mouse infected with Pseudomonas aeruginosa isolate 1036 at 500 mg administered as 1 hr infusion; format: functional
[25] = fT>MIC in neutropenic mouse infected with Pseudomonas aeruginosa isolate 979 at 500 mg administered as 4 hr infusion; format: functional; procedure, shortened: as §2
[26] = fT>MIC in neutropenic mouse infected with Pseudomonas aeruginosa isolate 1058 at 500 mg administered as 4 hr infusion; format: functional; procedure, shortened: as §2
[27] = fT>MIC in human infected with Pseudomonas aeruginosa isolate 886 at 500 mg administered as 4 hr infusion; format: functional
[28] = fT>MIC in neutropenic mouse infected with Pseudomonas aeruginosa isolate 993 at 500 mg administered as 4 hr infusion; format: functional; procedure, shortened: as §2
[29] = fT>MIC in human infected with Pseudomonas aeruginosa isolate 988 at 500 mg administered as 1 hr infusion; format: functional
Pseudomonas aeruginosa [30] = experiment: Antibacterial activity against Pseudomonas aeruginosa isolate 944 at 4 ug/ml after 24 hrs; format: functional, organism-based
[31] = AUC (0 to 24 hrs) in Pseudomonas aeruginosa ATCC 27853 infected neutropenic ICR mouse at 50 mg/kg, sc administered as single dose 2 hrs postinfection; format: ADME, organism-based; parameters: time < 24 hr, dose 50 mg/kg, route subcutaneous; conditions: plasma; procedure, shortened: as §3
[32] = fT>MIC in human infected with Pseudomonas aeruginosa isolate 1058 at 500 mg administered as 1 hr infusion; format: functional
[33] = Half-life in Pseudomonas aeruginosa ATCC 27853 infected neutropenic ICR mouse at 150 mg/kg, sc administered as single dose 2 hrs postinfection; format: ADME, organism-based; parameters: dose 150 mg/kg, route subcutaneous; conditions: in vivo; procedure, shortened: as §3
[34] = fT>MIC in neutropenic mouse infected with Pseudomonas aeruginosa isolate 906 at 500 mg administered as 4 hr infusion; format: functional; procedure, shortened: as §2
[35] = fT>MIC in neutropenic mouse infected with Pseudomonas aeruginosa isolate 944 at 500 mg administered as 4 hr infusion; format: functional; procedure, shortened: as §2
[36] = fT>MIC in human infected with Pseudomonas aeruginosa isolate 993 at 500 mg administered as 4 hr infusion; format: functional
Pseudomonas aeruginosa [37] = experiment: Antibacterial activity against Pseudomonas aeruginosa isolate 1029 by microdilution method; format: functional
[38] = fT>MIC in neutropenic mouse infected with Pseudomonas aeruginosa isolate 927 at 500 mg administered as 4 hr infusion; format: functional; procedure, shortened: as §2
[39] = fT>MIC in neutropenic mouse infected with Pseudomonas aeruginosa isolate 1062 at 500 mg administered as 1 hr infusion; format: functional
Procedure, shortened: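 Free-drug time above MIC simulated from one-compartment mouse serum PK (25.2% protein binding). The mice were cyclophosphamide-neutropenic and uranyl nitrate-renally impaired. Regimen was subcutaneous 10, 15, 2.5, 1.25, 0.5, 0.25 mg/kg at 0, 0.5, 2.5, 4, 5.5, 7 h, repeated every 8 h over 24 h.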

[40] = fT>MIC in human infected with Pseudomonas aeruginosa isolate 1029 at 500 mg administered as 4 hr infusion; format: functional
[41] = fT>MIC in human infected with Pseudomonas aeruginosa isolate 1005 at 500 mg administered as 4 hr infusion; format: functional

Question: With C[C@@H](O)[C@H]1C(=O)N2C(C(=O)O)=C(S[C@@H]3CN[C@H](CNS(N)(=O)=O)C3)[C@H](C)[C@H]12 [DORIPENEM] as the molecule, how does the AUC at 4 h [1] read?
Answer: 34400 ng·h/mL

Question: What about the MIC (Pseudomonas aeruginosa [2]) of the same molecule?
Answer: 4 µg/mL (≈ 9.51 µM)

Question: What about the “fT>MIC” value [3] of the same molecule?
Answer: 7.5%

Question: And the “fT>MIC” value [4]?
Answer: 55%

Question: What about the fT>MIC [5] of the same molecule?
Answer: 65%

Question: What about the fT>MIC [6] of the same molecule?
Answer: 65%

Question: And the MIC (Pseudomonas aeruginosa [7])?
Answer: 1 µg/mL (≈ 2.38 µM)

Question: What about the “fT>MIC” value [8] of the same molecule?
Answer: 100%

Question: And the “fT>MIC” value [9]?
Answer: 0%

Question: And the “fT>MIC” value [10]?
Answer: 55%

Question: And the “fT>MIC” value [11]?
Answer: 90%

Question: And the k el at 2 h [12]?
Answer: 0.000467 s⁻¹

Question: And the MIC (Pseudomonas aeruginosa [13])?
Answer: 1 µg/mL (≈ 2.38 µM)

Question: What about the MIC (Pseudomonas aeruginosa [14]) of the same molecule?
Answer: 3 µg/mL (≈ 7.13 µM)

Question: What about the CL/F [15] of the same molecule?
Answer: 14.2 mL/min/kg

Question: What about the “fT>MIC” value [16] of the same molecule?
Answer: 40%

Question: And the fT>MIC [17]?
Answer: 80%

Question: What about the MIC (Pseudomonas aeruginosa [18]) of the same molecule?
Answer: 8 µg/mL (≈ 19 µM)

Question: And the MIC (Pseudomonas aeruginosa [19])?
Answer: 16 µg/mL (≈ 38 µM)

Question: And the MIC (Pseudomonas aeruginosa [20])?
Answer: 2 µg/mL (≈ 4.76 µM)

Question: What about the AUC(0-t) at 24 h [21] of the same molecule?
Answer: 168000 ng·h/mL

Question: And the Cmax [22]?
Answer: 7790 ng/mL

Question: What about the fT>MIC [23] of the same molecule?
Answer: 100%

Question: And the fT>MIC [24]?
Answer: 42.5%

Question: What about the “fT>MIC” value [25] of the same molecule?
Answer: 70%

Question: What about the “fT>MIC” value [26] of the same molecule?
Answer: 70%

Question: And the fT>MIC [27]?
Answer: 100%

Question: What about the “fT>MIC” value [28] of the same molecule?
Answer: 100%

Question: What about the “fT>MIC” value [29] of the same molecule?
Answer: 17.5%

Question: And the Activity (Pseudomonas aeruginosa [30])?
Answer: inactive

Question: And the AUC(0-t) at 24 h [31]?
Answer: 62400 ng·h/mL

Question: What about the “fT>MIC” value [32] of the same molecule?
Answer: 40%

Question: And the half-life [33]?
Answer: 26.4 min

Question: And the “fT>MIC” value [34]?
Answer: 70%

Question: What about the “fT>MIC” value [35] of the same molecule?
Answer: 52.5%

Question: What about the “fT>MIC” value [36] of the same molecule?
Answer: 100%

Question: What about the MIC (Pseudomonas aeruginosa [37]) of the same molecule?
Answer: 0.125 µg/mL (≈ 0.297 µM)

Question: What about the “fT>MIC” value [38] of the same molecule?
Answer: 0%

Question: What about the fT>MIC [39] of the same molecule?
Answer: 75%

Question: What about the “fT>MIC” value [40] of the same molecule?
Answer: 100%

Question: And the fT>MIC [41]?
Answer: 80%
